Results: ChEMBL document CHEMBL1155506 (J Med Chem, 2010)

How the values were obtained:
[1] = Antiplatelet activity in human platelet rich plasma assessed as inhibition of ADP-induced aggregation preincubated for 1 min before 5-HT and ADP challenge measured after 3 mins by turbidimetry
hERG (KCNH2) = hERG (KCNH2) (Homo sapiens, UniProt Q12809); experiment: Inhibition of human ERG at 3 uM by patch clamp assay
[2] = target: T1, 5-hydroxytryptamine receptor 2C (Homo sapiens, UniProt P28335); experiment: Displacement of [125I]DOI from human recombinant 5HT2C receptor expressed in HEK293 cells by scintillation counting; assay type: cell-based
T1 sequence (P28335 whole entry): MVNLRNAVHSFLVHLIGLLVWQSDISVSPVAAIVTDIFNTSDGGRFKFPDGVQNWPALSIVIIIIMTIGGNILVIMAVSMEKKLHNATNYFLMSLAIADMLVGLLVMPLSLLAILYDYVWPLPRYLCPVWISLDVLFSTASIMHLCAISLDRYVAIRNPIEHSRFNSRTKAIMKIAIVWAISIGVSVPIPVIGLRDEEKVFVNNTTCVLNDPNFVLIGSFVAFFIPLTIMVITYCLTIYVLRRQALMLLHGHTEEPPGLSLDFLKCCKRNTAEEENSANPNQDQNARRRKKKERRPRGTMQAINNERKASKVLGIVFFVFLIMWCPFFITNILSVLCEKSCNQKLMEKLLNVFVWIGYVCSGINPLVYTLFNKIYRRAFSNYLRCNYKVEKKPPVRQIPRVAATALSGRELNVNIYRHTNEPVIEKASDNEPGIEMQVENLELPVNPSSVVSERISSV
Procedure, shortened: (§1)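 Crude plasma membranes from HEK293 cells stably expressing the human receptor (5–25 μg protein), in 20 mM HEPES pH 7.4 with 10 mM MgCl2. Incubated with 0.5 nM [125I]DOI and test compound (1 pM–10 μM) for 1 h at room temperature; nonspecific binding defined with 10 μM cold DOI. Filtered, washed with ice-cold Tris buffer and scintillation counted in triplicate.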

[3] = target: 5-hydroxytryptamine receptor 2A (Homo sapiens, UniProt P28223); experiment: Displacement of [125I]DOI from human recombinant 5HT2A receptor expressed in HEK293 cells by scintillation counting; assay type: cell-based
Procedure, shortened: as §1

5-hydroxytryptamine receptor 2A, sequence (P28223 whole entry): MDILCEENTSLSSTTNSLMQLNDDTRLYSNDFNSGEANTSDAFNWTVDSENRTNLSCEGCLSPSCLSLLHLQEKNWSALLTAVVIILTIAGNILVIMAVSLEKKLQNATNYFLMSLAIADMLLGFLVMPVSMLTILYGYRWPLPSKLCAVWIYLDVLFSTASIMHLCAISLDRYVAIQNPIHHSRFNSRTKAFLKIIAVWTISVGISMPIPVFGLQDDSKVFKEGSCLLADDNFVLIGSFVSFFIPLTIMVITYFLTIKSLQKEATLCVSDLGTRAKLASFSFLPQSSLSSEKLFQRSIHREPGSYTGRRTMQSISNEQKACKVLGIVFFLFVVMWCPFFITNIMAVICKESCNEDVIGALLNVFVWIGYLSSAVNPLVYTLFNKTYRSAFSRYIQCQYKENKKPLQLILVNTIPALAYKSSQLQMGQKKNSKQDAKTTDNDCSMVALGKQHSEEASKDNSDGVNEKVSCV
hERG (KCNH2), sequence (Q12809 whole entry): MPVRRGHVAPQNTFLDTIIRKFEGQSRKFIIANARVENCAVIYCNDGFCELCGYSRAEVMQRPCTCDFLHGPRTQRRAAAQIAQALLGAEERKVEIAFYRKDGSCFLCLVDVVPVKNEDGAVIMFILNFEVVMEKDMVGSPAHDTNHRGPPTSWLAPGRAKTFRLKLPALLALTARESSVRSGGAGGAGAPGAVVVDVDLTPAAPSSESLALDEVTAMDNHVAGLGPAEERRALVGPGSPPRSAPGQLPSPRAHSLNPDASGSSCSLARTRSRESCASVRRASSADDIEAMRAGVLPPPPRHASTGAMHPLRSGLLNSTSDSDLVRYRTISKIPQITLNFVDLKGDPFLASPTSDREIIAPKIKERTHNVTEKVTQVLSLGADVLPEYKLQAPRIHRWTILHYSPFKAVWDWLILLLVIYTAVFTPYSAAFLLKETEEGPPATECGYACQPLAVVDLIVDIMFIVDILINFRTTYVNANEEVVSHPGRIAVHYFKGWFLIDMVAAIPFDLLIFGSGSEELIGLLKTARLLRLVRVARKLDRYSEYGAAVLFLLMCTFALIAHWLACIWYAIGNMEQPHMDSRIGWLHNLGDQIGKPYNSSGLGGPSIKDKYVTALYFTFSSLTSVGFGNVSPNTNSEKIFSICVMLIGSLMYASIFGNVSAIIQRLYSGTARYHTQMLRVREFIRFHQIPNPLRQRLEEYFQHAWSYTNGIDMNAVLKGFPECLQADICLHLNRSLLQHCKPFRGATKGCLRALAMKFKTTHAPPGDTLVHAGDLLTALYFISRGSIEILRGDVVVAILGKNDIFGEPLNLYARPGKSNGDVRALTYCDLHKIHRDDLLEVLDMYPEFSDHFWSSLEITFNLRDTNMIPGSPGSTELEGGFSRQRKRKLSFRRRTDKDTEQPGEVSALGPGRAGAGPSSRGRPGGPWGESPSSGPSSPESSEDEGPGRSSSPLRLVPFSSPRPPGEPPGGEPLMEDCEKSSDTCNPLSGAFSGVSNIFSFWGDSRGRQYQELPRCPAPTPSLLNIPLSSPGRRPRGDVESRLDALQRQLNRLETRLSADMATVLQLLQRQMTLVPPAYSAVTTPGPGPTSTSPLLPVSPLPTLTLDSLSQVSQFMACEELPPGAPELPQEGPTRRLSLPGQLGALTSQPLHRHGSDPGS

| IC50 [1] | Ki [2] | Ki [3] | Compound | inhibition at 3 µM (hERG (KCNH2)) |
| --- | --- | --- | --- | --- |
| 77 nM | > 10000 nM | 4.5 nM | COc1cccc(C(=O)Nc2ccc(OCCN3CCN(C(C)=O)CC3)c(-c3ccnn3C)c2)c1 | 24% |
| 70 nM | 8600 nM | 2.2 nM | CC(=O)N1CCN(CCOc2ccc(NC(=O)c3cccc(F)c3)cc2-c2c(Cl)cnn2C)CC1 | 43% |
| 57 nM | 5890 nM | 5.1 nM | COc1cccc(C(=O)Nc2ccc(OCCN3CCN(C(N)=O)CC3)c(-c3ccnn3C)c2)c1 | 17% |
| 127 nM | > 10000 nM | 5.3 nM | Cn1ncc(Cl)c1-c1cc(NC(=O)c2cccc(C(F)(F)F)c2)ccc1OCCN1CCNC(=O)C1 | 53% |
| 22 nM | 3380 nM | 0.6 nM | Cn1ncc(Cl)c1-c1cc(NC(=O)c2cccc(F)c2)ccc1OCCN1CCOCC1 | 46% |
| 5.8 nM | 5870 nM | 1.8 nM | COc1cccc(C(=O)Nc2ccc(OCCNCCO)c(-c3ccnn3C)c2)c1 | 36% |
